Data as given in the M2OR odorant receptor database.
Numbering of substitutions follows the chain as printed.

How the values were obtained:
Details in all cases: stereoisomer not certain
OR52I1 (Homo sapiens) = target: T1, OR52I1 (Homo sapiens) (UniProt Q8NGK6)
T1 sequence (whole entry): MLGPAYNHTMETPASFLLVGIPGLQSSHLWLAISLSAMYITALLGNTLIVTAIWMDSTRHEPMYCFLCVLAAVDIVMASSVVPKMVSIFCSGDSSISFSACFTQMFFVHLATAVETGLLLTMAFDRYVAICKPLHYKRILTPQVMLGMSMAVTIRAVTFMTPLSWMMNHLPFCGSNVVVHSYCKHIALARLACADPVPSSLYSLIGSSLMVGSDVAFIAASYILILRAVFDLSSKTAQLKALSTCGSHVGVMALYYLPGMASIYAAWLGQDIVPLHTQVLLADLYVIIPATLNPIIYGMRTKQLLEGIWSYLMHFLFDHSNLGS
In short: (§1)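 Each receptor–molecule pair is labelled responsive or non-responsive (inactive) according to whether the original authors judged the measured signal statistically different from baseline. The data were taken from the main text and supplementary material of published papers and checked for typos and inconsistencies. Assay methods differed by source, with transient luciferase assays in mammalian cell lines being common.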

OR52I2 (Homo sapiens) = target: T2, OR52I2 (Homo sapiens) (UniProt Q8NH67)
T2 sequence (whole entry): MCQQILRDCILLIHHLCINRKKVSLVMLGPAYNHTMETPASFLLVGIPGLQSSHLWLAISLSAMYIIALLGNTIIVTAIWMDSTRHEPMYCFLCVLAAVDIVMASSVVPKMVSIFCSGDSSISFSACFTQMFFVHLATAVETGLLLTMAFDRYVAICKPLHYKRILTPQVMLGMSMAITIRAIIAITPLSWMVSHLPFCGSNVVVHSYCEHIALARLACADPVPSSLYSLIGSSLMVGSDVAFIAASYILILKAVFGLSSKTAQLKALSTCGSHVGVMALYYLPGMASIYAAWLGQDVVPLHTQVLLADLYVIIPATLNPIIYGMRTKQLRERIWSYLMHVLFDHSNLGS
In short: as §1

OR52J3 (Homo sapiens) = OR52J3 (Homo sapiens) (UniProt Q8NH60)
Chain of OR52J3 (Homo sapiens) (Q8NH60 whole entry): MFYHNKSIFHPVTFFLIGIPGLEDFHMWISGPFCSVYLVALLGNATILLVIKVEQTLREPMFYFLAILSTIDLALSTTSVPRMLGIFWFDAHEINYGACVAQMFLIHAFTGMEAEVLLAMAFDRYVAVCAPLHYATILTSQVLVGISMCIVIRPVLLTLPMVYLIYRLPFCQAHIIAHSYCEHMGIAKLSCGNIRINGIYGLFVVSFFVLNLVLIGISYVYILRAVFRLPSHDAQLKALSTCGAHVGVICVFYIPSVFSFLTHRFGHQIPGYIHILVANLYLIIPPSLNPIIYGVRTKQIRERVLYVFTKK
In short: as §1

OR52K1 (Homo sapiens) = target: T3, OR52K1 (Homo sapiens) (UniProt Q8NGK4)
T3 sequence (whole entry): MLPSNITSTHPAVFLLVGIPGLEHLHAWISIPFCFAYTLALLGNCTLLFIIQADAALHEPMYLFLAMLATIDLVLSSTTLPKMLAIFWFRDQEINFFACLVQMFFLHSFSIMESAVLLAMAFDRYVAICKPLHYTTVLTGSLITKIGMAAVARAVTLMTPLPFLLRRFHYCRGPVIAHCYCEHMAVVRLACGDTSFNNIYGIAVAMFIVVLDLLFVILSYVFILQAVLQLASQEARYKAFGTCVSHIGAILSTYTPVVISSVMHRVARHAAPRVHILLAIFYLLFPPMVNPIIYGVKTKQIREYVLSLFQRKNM
In short: as §1

OR52K2 (Homo sapiens) = target: T4, OR52K2 (Homo sapiens) (UniProt Q8NGK3)
T4 sequence (whole entry): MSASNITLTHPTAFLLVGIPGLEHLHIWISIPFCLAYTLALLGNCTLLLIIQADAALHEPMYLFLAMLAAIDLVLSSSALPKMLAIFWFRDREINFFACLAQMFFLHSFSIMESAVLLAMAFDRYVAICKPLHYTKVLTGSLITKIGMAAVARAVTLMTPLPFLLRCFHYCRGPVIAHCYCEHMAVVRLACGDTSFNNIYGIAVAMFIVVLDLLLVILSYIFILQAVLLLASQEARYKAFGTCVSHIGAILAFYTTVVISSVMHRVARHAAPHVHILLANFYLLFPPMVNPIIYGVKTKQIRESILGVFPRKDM
In short: as §1

OR52L1 (Homo sapiens) [1] = target: T5, OR52L1 (Homo sapiens) (UniProt Q8NGH7)
T5 sequence (whole entry): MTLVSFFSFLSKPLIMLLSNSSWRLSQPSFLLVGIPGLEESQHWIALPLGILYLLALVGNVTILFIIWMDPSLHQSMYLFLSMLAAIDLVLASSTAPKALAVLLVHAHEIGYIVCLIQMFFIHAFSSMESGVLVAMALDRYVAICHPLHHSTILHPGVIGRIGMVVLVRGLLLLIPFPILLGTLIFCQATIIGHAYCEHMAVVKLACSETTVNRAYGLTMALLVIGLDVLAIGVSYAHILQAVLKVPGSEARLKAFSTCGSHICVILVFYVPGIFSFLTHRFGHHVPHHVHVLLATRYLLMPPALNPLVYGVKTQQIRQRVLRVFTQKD
In short: as §1

OR52M1 (Homo sapiens) = target: T6, OR52M1 (Homo sapiens) (UniProt Q8NGK5)
T6 sequence (whole entry): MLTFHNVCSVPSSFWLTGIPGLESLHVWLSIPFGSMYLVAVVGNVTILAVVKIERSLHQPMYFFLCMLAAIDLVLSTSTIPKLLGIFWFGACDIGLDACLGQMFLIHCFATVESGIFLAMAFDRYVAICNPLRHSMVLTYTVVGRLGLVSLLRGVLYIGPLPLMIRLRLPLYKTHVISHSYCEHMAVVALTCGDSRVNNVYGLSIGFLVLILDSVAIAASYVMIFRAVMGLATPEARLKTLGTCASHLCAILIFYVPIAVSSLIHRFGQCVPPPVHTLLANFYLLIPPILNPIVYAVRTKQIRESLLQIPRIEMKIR
In short: as §1

OR52N1 (Homo sapiens) = target: T7, OR52N1 (Homo sapiens) (UniProt Q8NH53)
T7 sequence (whole entry): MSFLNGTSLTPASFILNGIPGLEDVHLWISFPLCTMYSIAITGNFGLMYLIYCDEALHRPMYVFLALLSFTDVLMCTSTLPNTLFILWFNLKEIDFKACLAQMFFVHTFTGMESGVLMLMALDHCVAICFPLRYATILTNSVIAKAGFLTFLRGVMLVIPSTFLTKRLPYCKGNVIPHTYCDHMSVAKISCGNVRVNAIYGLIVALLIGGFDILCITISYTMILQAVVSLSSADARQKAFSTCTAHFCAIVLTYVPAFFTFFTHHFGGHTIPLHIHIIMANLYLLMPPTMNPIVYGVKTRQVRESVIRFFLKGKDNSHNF
In short: as §1

OR52N2 (Homo sapiens) = target: T8, OR52N2 (Homo sapiens) (UniProt Q8NGI0)
T8 sequence (whole entry): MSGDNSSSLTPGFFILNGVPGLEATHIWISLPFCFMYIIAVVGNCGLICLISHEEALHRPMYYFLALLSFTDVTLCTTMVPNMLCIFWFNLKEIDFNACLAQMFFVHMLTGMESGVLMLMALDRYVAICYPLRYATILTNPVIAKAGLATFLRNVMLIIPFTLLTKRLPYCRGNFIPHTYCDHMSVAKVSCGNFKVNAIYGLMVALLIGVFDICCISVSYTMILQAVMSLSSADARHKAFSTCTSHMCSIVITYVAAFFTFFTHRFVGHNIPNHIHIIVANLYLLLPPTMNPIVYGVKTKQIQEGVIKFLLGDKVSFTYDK
In short: as §1

OR52N4 (Homo sapiens) = target: T9, OR52N4 (Homo sapiens) (UniProt Q8NGI2)
T9 sequence (whole entry): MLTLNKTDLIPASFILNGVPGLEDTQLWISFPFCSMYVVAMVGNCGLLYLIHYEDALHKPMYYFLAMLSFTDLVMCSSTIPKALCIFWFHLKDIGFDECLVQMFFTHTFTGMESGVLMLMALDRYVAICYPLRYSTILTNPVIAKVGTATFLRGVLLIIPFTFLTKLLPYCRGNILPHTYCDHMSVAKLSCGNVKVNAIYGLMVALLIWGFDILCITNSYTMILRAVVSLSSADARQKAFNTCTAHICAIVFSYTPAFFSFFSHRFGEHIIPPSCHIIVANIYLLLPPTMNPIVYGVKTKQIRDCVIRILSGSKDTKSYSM
In short: as §1

OR52N5 (Homo sapiens) = target: T10, OR52N5 (Homo sapiens) (UniProt Q8NH56)
T10 sequence (whole entry): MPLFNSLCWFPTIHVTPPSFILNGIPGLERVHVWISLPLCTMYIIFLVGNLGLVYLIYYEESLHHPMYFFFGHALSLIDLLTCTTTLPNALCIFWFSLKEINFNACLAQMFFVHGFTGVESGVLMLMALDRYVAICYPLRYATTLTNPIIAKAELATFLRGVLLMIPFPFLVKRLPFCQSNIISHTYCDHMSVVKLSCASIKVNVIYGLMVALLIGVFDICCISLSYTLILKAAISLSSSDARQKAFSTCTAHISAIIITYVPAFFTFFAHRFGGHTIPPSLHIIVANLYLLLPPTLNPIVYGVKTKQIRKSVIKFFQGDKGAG
In short: as §1

OR52R1 (Homo sapiens) = target: T11, OR52R1 (Homo sapiens) (UniProt Q8NGF1)
T11 sequence (whole entry): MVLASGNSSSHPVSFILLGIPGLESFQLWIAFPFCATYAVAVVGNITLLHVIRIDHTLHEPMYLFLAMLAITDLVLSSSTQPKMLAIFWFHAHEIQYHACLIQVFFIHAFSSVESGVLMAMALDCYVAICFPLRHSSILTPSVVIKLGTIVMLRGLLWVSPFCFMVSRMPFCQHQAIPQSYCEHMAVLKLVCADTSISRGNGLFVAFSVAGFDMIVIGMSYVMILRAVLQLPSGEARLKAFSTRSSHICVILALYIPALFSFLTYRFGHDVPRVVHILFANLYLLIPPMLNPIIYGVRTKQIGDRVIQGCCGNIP
In short: as §1

OR52W1 (Homo sapiens) = target: T12, OR52W1 (Homo sapiens) (UniProt Q6IF63)
T12 sequence (whole entry): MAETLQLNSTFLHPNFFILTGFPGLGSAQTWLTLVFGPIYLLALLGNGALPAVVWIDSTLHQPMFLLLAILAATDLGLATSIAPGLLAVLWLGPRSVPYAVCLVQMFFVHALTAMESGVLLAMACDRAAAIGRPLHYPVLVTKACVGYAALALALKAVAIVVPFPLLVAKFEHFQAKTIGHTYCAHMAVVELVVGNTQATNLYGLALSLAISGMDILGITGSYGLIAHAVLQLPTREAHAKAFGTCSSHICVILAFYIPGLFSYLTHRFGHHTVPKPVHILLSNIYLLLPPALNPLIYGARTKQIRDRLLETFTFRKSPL
In short: as §1

OR56A1 (Homo sapiens) = target: T13, OR56A1 (Homo sapiens) (UniProt Q8NGH5)
T13 sequence (whole entry): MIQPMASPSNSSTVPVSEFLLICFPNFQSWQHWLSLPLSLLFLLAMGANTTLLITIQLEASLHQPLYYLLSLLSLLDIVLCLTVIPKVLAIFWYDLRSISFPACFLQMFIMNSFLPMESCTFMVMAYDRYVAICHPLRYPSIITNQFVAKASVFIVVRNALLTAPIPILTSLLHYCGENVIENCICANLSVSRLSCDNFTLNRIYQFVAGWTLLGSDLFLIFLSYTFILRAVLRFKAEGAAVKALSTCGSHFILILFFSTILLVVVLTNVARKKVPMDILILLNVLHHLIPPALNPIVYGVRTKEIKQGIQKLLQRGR
In short: as §1

OR56A3 (Homo sapiens) = target: T14, OR56A3 (Homo sapiens) (UniProt Q8NH54)
T14 sequence (whole entry): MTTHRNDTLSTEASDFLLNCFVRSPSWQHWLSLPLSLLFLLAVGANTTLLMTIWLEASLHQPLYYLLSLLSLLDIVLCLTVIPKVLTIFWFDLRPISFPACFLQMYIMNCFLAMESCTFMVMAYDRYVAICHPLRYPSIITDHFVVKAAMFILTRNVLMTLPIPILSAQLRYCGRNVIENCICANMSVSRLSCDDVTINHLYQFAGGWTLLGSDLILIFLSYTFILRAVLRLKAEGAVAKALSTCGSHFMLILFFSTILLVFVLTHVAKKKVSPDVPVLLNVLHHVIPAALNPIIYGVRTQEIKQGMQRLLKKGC
In short: as §1

OR56A5 (Homo sapiens) = target: T15, OR56A5 (Homo sapiens) (UniProt P0C7T3)
T15 sequence (whole entry): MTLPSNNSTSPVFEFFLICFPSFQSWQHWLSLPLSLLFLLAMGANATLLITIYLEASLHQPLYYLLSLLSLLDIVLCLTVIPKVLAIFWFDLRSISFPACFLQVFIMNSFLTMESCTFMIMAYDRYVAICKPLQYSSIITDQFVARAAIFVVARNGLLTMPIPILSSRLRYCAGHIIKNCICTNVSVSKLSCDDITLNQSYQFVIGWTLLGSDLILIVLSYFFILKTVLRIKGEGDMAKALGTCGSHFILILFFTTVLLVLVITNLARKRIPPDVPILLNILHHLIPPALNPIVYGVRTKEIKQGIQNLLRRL
In short: as §1

OR56B1 (Homo sapiens) = target: T16, OR56B1 (Homo sapiens) (UniProt Q8NGI3)
T16 sequence (whole entry): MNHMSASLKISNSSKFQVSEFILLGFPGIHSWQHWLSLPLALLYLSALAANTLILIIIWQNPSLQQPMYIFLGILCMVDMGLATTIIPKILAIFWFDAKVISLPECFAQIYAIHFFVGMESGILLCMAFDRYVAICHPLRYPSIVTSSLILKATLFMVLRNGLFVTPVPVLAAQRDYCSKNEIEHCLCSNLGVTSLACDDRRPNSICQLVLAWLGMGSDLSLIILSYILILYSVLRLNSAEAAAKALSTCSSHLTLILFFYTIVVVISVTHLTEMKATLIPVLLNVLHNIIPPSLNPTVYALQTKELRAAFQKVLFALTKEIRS
In short: as §1

OR52L1 (Homo sapiens) [2] = target: T17, OR52L1 (Homo sapiens) (UniProt Q8NGH7); remark: listed apart in the source
T17 sequence (whole entry): T5 sequence (whole entry) with R140C, R161C, T183K, R297W
In short: as §1

OR56A4 (Homo sapiens) = target: T18, OR56A4 (Homo sapiens) (UniProt Q8NGH8)
T18 sequence (whole entry): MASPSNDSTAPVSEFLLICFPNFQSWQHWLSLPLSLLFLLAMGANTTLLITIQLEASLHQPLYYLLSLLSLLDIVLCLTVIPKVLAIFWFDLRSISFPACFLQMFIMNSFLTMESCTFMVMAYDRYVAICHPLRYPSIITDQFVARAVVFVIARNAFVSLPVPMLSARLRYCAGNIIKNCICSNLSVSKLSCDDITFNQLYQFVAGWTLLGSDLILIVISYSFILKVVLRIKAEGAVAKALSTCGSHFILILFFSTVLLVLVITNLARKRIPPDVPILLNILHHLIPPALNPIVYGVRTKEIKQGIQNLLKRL
In short: as §1

Measured: odorant receptor agonist call

CC1=NC(C)C(C)S1 (stereo not given)
not listed: OR52L1 (Homo sapiens) [2] | OR56A4 (Homo sapiens)
inactive: all other assays above

CC(CO)CS (stereo not given)
not listed: OR52L1 (Homo sapiens) [1]
inactive: all other assays above
